Laboratory results as given in PubChem BioAssay AID624467 (The Scripps Research Institute Molecular Screening Center, 2012).
The campaign covered roughly 360,000 compounds. About 3,600 (1%) were called active.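 How the source made its calls: active means activation above the mean activation of all test compounds in the run plus 3 SD (cut at about 38% in these data); inactive means the rest.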 Many of the other results were omitted from the sample, so actives are more common in it than they were.

molecular target: Trace amine-associated receptor 1 (Homo sapiens) (UniProt Q96RJ0); assay: human TAAR1 agonists, primary screen, Fluo-8 calcium fluorescence, CHO RD-HGA16 cells (AID 624467); details: CHO RD-HGA16 TAAR1, Fluo-8 calcium fluorescence; at 3 µM; stronger effect = higher value
Procedure, shortened: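 test system = CHO RD-HGA16 cells carrying human TAAR1 plus Gα16 | schedule = 17-24 h seeding, 75 min 37 °C dye, 30 min RT | compound dosing = 3 µM single concentration | control set = DMSO and PEA EC100 | replicates = n 1 | signal = Fluo-8 fluorescence, 5 s baseline then 140 s kinetic read | measure = percent activation vs PEA EC100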

Chain of Trace amine-associated receptor 1 (Homo sapiens) (Q96RJ0 whole entry, looked up): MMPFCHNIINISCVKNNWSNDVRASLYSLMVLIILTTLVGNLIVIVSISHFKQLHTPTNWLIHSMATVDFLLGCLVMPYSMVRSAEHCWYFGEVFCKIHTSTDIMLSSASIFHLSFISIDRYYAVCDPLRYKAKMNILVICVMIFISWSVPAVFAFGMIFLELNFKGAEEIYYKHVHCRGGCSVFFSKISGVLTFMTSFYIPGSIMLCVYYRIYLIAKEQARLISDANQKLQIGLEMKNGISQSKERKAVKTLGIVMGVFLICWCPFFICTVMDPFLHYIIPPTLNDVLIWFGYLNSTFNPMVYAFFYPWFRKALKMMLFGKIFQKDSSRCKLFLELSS

**Q.** How did the activation turn out when `O=C(CN1CCCC1=O)NCCc1ccccc1` was run?
**A.** 38.6% (active)

**Q.** For `COc1ccc(CNCCc2ccc3c(c2)OCO3)c(OC)c1OC`, which activation is on record?
**A.** 2.45% (inactive)

**Q.** Which activation does the source give for `CCOc1cccc(=NC2CCCCC2)c2c(C)[nH]c(C)c12` here?
**A.** 2.88% (inactive)

**Q.** For `COc1ccc(-n2nnnc2C(c2cccc3ccccc23)N2CCC(n3c(=O)[nH]c4ccccc43)CC2)cc1` (stereo not given), which activation is on record?
**A.** 3.04% (inactive)

**Q.** With `CCOC(=O)C1SC2(C(F)(F)C(F)F)CC1(O)c1c(c(OC)c3occc3c1OC)O2` (stereo not given) as the compound, how does the activation read?
**A.** 2.66% (inactive)

**Q.** `CS(=O)(=O)N1CCC2CCNC2C1` (stereo not given) was tested. Which activation did it give?
**A.** 2.13% (inactive)

**Q.** For `CCCCC(=O)N/N=C/c1c(O)n(CCC2=CCCCC2)c(=O)[nH]c1=O`, which activation is on record?
**A.** 3.56% (inactive)

**Q.** How did the activation turn out when `C[C@]12CCC3C(CC[C@H]4[C@H](O)[C@H](O)CC[C@]34C)C1CCC2=O` (stereo not given in full) was run?
**A.** 4.54% (inactive)

**Q.** Which activation does the source give for `S=C(NCCc1ccccc1)N1Cc2cc(N3CCOCC3)ccc2-n2nncc2C1` here?
**A.** 25.3% (inactive)

**Q.** For `Clc1ccc([C@@H]2CC3CCC2N3)cn1` (stereo not given in full), which activation is on record?
**A.** 0.89% (inactive)

**Q.** `CCOP(=O)(OCC)C(NC(=O)NC)C(N)=O` (stereo not given) was tested. Which activation did it give?
**A.** 1.74% (inactive)

**Q.** With `CC(=O)c1c(O)n(C2CCCCCC2)c(=O)[nH]c1=O` as the compound, how does the activation read?
**A.** 2.62% (inactive)

**Q.** With `COc1ccc2c(c1)[C@@]13CCCCC1[C@@H](C2)NCC3` (stereo not given in full) as the compound, how does the activation read?
**A.** 4.44% (inactive)

**Q.** How did the activation turn out when `c1cc2c(cc1CCNC1CCCCCC1)OCO2` was run?
**A.** 4.36% (inactive)

**Q.** How did the activation turn out when `c1ccc(CCNC2CCCCCC2)cc1` was run?
**A.** 87.1% (active)

**Q.** For `CNC(=S)N/N=C1\C2CN3CCN(C2)CC1(c1ccccc1)C3`, which activation is on record?
**A.** 2.42% (inactive)

**Q.** For `CC(=O)Nc1ccc(C(=O)C(Cc2ccccc2)N(C)C)cc1` (stereo not given), which activation is on record?
**A.** 5.99% (inactive)

**Q.** With `Cc1ccc(CN2CCCC(C(=O)c3ccc4c(c3)OCO4)C2)cc1C` (stereo not given) as the compound, how does the activation read?
**A.** 5.3% (inactive)

**Q.** How did the activation turn out when `CCCCCCN=C(CC)c1c(O)n(CCCC)c(=O)[nH]c1=O` was run?
**A.** 18.9% (inactive)

**Q.** With `COC(=O)COc1cc(C)cc2oc(=O)c3c(c12)CCCC3` as the compound, how does the activation read?
**A.** 15.7% (inactive)

**Q.** For `Cc1ccc2c(c1)=C/C(=C\c1c(O)[nH]c(=O)[nH]c1=O)C(=O)N=2`, which activation is on record?
**A.** 0.28% (inactive)

**Q.** With `COc1ccc(-c2nn(CCC#N)cc2C(=O)O)cc1` as the compound, how does the activation read?
**A.** 0.78% (inactive)

**Q.** `Cc1cccc(N2C(=O)NC(=O)/C(=C\c3cnn(-c4ccccc4)c3)C2=O)c1` was tested. Which activation did it give?
**A.** 44.9% (active)

**Q.** How did the activation turn out when `CCC(=NCCc1ccccc1)c1c(O)n(C2CCCCC2)c(=O)[nH]c1=O` was run?
**A.** 82.8% (active)

**Q.** How did the activation turn out when `O=c1[nH]c2ccccc2n1C1CCN(C(c2ccnc3ccccc23)c2nnnn2Cc2ccccc2)CC1` (stereo not given) was run?
**A.** 40.5% (active)

**Q.** `NCC(O)c1ccc(O)cc1` (stereo not given) was tested. Which activation did it give?
**A.** 80.5% (active)

**Q.** How did the activation turn out when `O=c1c2ccccc2nc(/C=C/c2ccco2)n1-c1ccccc1O` was run?
**A.** 0.46% (inactive)

**Q.** How did the activation turn out when `CC(=NCc1ccc2c(c1)OCO2)c1c(O)[nH]c(=O)[nH]c1=O` was run?
**A.** 4.1% (inactive)

**Q.** For `OC(CNC1CCCCC1)c1ccccc1` (stereo not given), which activation is on record?
**A.** 0.51% (inactive)

**Q.** Which activation does the source give for `CC(C)CN1Cc2cc(N3CCCCC3)ccc2-n2nncc2C1` here?
**A.** -1.61% (inactive)
